Shown are actives, neighbours in structure and some others; about 3.1% of the full set was active somewhere.
HSF1 inhib – HSF1 inhibitors in luciferase reporter cells, primary screen, cell-based, NIH3T3, luminescence. NIH3T3-HGL HSE-luciferase, MG132-induced, luminescence 8 h; active compounds read low. hit rate 0.77% among 300,000. activity change, negative = inhibition, % at 7.5 µM (by protocol). AID 2098, 2009;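 active = more than half of replicate wells show activity change below -50%, luminescence cut by over half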;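 note: luciferase reports HSF-1 transcriptional activity via heat shock element; 0% = median of DMSO wells and -100% = zero luminescence signal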
HSF1 activator – HSF-1 activators, primary screen, NIH3T3-HGL cells, MG132 stress, luminescence, single point | hit rate 1.7% among 300,000 | NIH3T3-HGL HSF-1 luciferase reporter, 8 h; 100% = twice DMSO control signal | activation, % at 9 µM;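 active = mean replicate activation of at least 50% with a set share of replicates each reaching 50%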;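 note: 0% = median of the neutral control wells and 100% = twice that signal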
HSP90 refold inh – HSP90 inhibitors, primary screen, cell lysate, luminescence. Heat shock protein HSP 90 (rabbit reticulocyte lysate; luciferase refolding). Rabbit reticulocyte lysate, luciferase refolding luminescence, 3 h. hit rate 0.91% among 290,000. inhibition, % at 5.6 µM;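 active = inhibition above the screen-wide mean plus 3 SD, computed separately per campaign, cut at about 16% in these data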;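 note: 0% = DMSO wells and 100% = 60 µM geldanamycin wells; inhibitors lower the luminescence because luciferase stays unfolded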
HKDC1 inh – HKDC1 hexokinase inhibitors, primary screen, biochemical, fluorescence, uHTS | AID 493160, 2011 | inhibition, % at 20 µM | recombinant HKDC1, G6PDH/diaphorase resazurin coupled fluorescence | Q2TB90 | hit rate 0.16% among 340,000;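 active = inhibition above about 35% when tested at 20 µM, limit read from the data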;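 note: plate controls were DMSO wells with enzyme for no effect and DMSO wells lacking enzyme for full effect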
Target sequence (Q2TB90 whole entry, looked up): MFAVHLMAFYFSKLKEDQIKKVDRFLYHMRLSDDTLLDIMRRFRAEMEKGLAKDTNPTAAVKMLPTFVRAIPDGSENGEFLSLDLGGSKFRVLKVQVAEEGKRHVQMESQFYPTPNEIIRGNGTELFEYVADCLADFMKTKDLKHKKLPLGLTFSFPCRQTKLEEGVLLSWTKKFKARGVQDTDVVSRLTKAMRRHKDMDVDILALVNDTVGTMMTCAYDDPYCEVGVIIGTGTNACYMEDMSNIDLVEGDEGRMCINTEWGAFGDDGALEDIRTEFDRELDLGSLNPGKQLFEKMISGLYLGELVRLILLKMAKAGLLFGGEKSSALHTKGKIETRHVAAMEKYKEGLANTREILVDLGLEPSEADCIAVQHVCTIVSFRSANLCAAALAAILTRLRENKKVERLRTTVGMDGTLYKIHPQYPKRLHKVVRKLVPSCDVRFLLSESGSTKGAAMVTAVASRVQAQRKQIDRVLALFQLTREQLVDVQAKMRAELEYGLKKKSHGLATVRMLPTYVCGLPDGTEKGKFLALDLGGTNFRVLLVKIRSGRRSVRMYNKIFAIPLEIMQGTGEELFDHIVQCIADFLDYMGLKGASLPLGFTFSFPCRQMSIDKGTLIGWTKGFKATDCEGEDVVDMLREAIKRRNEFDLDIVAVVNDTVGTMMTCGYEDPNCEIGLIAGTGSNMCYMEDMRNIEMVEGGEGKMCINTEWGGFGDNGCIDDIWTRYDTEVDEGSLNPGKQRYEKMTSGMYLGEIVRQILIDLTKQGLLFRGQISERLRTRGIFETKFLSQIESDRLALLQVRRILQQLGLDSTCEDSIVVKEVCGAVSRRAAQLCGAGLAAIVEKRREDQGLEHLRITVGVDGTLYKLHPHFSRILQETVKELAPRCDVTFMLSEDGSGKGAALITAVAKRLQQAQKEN
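Assay system – recombinant HKDC1 (HK5) hexokinase enzyme, produced in-house · Input – HKDC1 at 5 µg/mL · Reagent – glucose plus 1 mM ATP as hexokinase substrates · Timing – 90 min reaction incubation at room temperature, dark · Measured by – G6PDH/diaphorase-coupled fluorescence, 1 mM NADP, 100 µM resazurin, 525/613 nm · Benchmarks – DMSO-enzyme wells negative, buffer-substituted wells positive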
Hsp70 activator – Hsp70 transcriptional activators, primary screen, cell-based, HeLa, Hsp70 promoter luciferase, luminescence, 10 µM; HeLa Hsp70 promoter luciferase reporter; scaled: vehicle 0, proteasome-inhibitor control 100%; activation, % at 10 µM; hit rate 0.04% among 200,000; AID 1203, 2008;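 active = activation above the mean across all tested compounds plus 3 SD, cutoff set per campaign, cut at about 5.5% in these data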;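 note: 100% = MG132 at 30 µM as the positive control and 0% = DMSO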
Tb hexokinase – Trypanosoma brucei hexokinase 1 inhibitors, primary screen, biochemical, G6PDH-coupled NADH absorbance, MLSCN library; hexokinase 1 [Trypanosoma brucei]; recombinant TbHK1, G6PDH-coupled NADH A340; inhibition, % at 10 µM; hit rate 0.11% among 220,000; AID 1430, 2008;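 active = inhibition of 50% or more in the single-dose primary screen; inactive = inhibition below 50%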
Hsp70 act DR – Hsp70 transcriptional activators, dose response, cell-based, HeLa, Hsp70 promoter luciferase, luminescence, triplicate; HeLa hsp70.1pr-luc reporter; hit rate 10% among 70; shares compounds with Hsp70 activator; calls only at 99 µM;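 active = over 50% activation at some tested dose; inactive = under 50% activation at every tested dose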
An asterisk follows results filed as active; i = inactive; . = not tested or not shown; + = active, no number.

SMILES	HSF1 inhib	HSF1 activator	HSP90 refold inh	HKDC1 inh	Hsp70 activator	Tb hexokinase	Hsp70 act DR
Cc1cccc(-c2noc(CCCC(=O)N3CCOCC3)n2)c1	3	15	2	-10	15*	-6	i
Cn1nc(C(=O)NNC(=O)C(CCC(N)=O)NS(=O)(=O)c2ccc(Cl)cc2)c2ccccc2c1=O (configuration not stated)	.	.	.	0	.	.	.
O=C(CCl)NC(Cc1ccccc1)c1ccccc1 (configuration not stated)	-85*	-88	-1	-1	0	1	.
O=C(NCC1COc2ccccc2O1)C1CCCN(S(=O)(=O)c2cnc[nH]2)C1 (configuration not stated)	-1	17	-1	3	5.8*	-1	i
CCOc1cc(/C=N/NC(=O)CN2CCCCC2)ccc1OCc1ccc(Cl)cc1	37	58*	3	-7	0	5	.
c1ccc(CSc2nnc(-c3cccs3)o2)cc1	15	11	0	-5	0	-1	.
CCN(CC)C(=O)c1cc([N+](=O)[O-])cc2c1-c1ccc([N+](=O)[O-])cc1C2=C(C#N)C#N	6	-15	9	25	.	-19	.
CCOC(=O)C1(C/C(C)=N/NC(N)=O)CC(C)OC1=O (configuration not stated)	11	1	10	-10	5.7*	1	i
Cc1ccc(-c2nc(NC(=O)c3nn(C)cc3[N+](=O)[O-])sc2C)cc1C	-84*	-84	4	-5	14*	-17	i
CCOC(=O)c1sc2nc(C)nc(Nc3ccccc3)c2c1C	-6	1	-4	-13	5.7*	-7	i
CCN1C/C(=C/c2ccc(OC)c(O)c2)C(=O)/C(=C/c2ccc(OC)c(O)c2)C1	-79*	-79	14	3	644*	-9	+
CC(C)N1C(=O)CN(C2CCCCCC2)C(=O)C1c1ccccc1F (configuration not stated)	-56*	-64	-1	-11	0	-1	.
COc1ccc(NC(=O)/C(Cl)=C(/Cl)S(=O)Cc2ccccc2Cl)cn1 (configuration not stated)	.	.	10	20	37*	9	i
O=C(CN1CCCC1)Nc1c2c(cc3c1CCC3)CCC2	-64*	-71	-4	-8	0	4	.
Cc1ccc(NC(=S)NC(NC(=O)c2ccccc2)C(Cl)(Cl)Cl)c(C)c1 (configuration not stated)	3	18	7	-13	7.0*	35	i
Cc1ccc(NN2C(=O)C=C(c3ccc(Cl)cc3)C2=O)cc1	47	60*	-2	8	0	-3	.
O=C(Nc1ccc(N2CCCC2)c(Cl)c1)c1ccc([N+](=O)[O-])o1	.	.	3	7	20*	-6	i
CCN(CC)S(=O)(=O)c1cccc(NN=c2c(=O)c3ccccc3c2=O)c1	1	2	0	6	.	-10	.
Cc1noc(C)c1COc1ccccc1C(=O)NCCOc1ccccc1	.	.	.	-5	.	.	.
Cc1cccc(C(=O)NCC(=O)OCC(=O)N2CCc3ccccc32)c1	-2	11	2	-5	0	8	.
O=C(Oc1ccc(F)cc1C(=O)/C=C/c1cccs1)c1cccc([N+](=O)[O-])c1	21	36	-1	16	12*	-6	i
COc1ccc(C2=CC(=O)N(Nc3ccccc3)C2=O)cc1	47	72*	7	2	0	-2	.
CN(Cc1ccccc1)C(=O)c1ccccc1NC(=O)C1=CSCCO1	-76*	-79	-2	-4	.	.	.
O=C1S/C(=C\c2ccc(N3CCOCC3)o2)C(=O)N1Cc1ccc(F)cc1	.	.	-1	15	0	17	.
CCc1cc2c(Sc3nc4ccccc4s3)ncnc2s1	62	99*	0	8	1	-4	.
SMILES	HSF1 inhib	HSF1 activator	HSP90 refold inh	HKDC1 inh	Hsp70 activator	Tb hexokinase	Hsp70 act DR
N#Cc1cccc(C#N)c1NCC1CCCO1 (configuration not stated)	3	24	1	2	.	.	.
CCCC(=O)N1CCN(c2ccc(NC(=O)c3ccc([N+](=O)[O-])o3)cc2)CC1	-11	8	-1	7	15*	-12	i
CC(C(=O)NCc1ccco1)n1nc(-c2ccccc2)c2cc(Cl)ccc21 (configuration not stated)	3	0	-2	-6	0	-10	.
CCCCCn1c(SCc2cccc(C)c2)nc2c1c(=O)[nH]c(=O)n2C	27	60*	.	-2	.	-2	.
Cc1ccc(OC(=O)COc2ccccc2C)c(-n2nc3ccccc3n2)c1	30	41	1	-2	0	-2	.
COCCN(C(=O)CCC(=O)Nc1cc(C)on1)C(C(=O)NC1CCCC1)c1ccc(C(C)C)cc1 (configuration not stated)	-4	-13	0	4	.	.	.
O=C(c1ccccc1-c1nc2ccccc2[nH]1)N1CCOCC1	-2	9	-1	2	0	-5	.
Cc1ccc(CN2CCN(Cc3cccc(OCCO)c3)CC2CCO)o1 (configuration not stated)	-86*	-89	5	-11	0	7	.
CC(=O)c1c(C)[nH]c(C(=O)Nc2nc(-c3ccc(-c4ccccc4)cc3)cs2)c1C	13	14	3	-5	0	-13	.
COc1ccc(C(=O)Oc2ccc(/C=N/O)cc2)cc1	-64*	-71	-1	0	0	4	.
O=C(CCNS(=O)(=O)c1ccc(Br)cc1)NCc1ccco1	-2	-3	.	-4	.	.	.
CC(C)(C)c1ccc(-n2nc(C#N)c(Cl)cc2=O)cc1	152	153*	0	29	16*	-3	i
CC(C)Oc1ccccc1C1NC(=O)CCC1[N+](=O)[O-] (configuration not stated)	-3	18	0	4	.	.	.
COc1cccc(-c2nn(C)c3sc(C(=O)N4CCN(c5ccccn5)CC4)cc23)c1	2	-6	3	4	0	-12	.
CC(=O)Nc1sc2c(c1-c1nc3ccccc3s1)CCN(C(C)C)C2	.	.	3	25	7.5*	-19	i
O=C(O)/C=C\C(=O)Nc1ccccc1C#Cc1ccc(Br)cc1	14	56*	-3	16	0	-4	.
Cc1ccc(Nc2ncnc(Cl)c2N)cc1	.	.	.	-4	.	.	.
COC(=O)c1ccc(NC(=O)CCCN2C(=O)NC(C)(C)C2=O)cc1	.	.	.	-1	.	.	.
O=C1C=CC(O)(c2cc(=O)c3c(O)cc(O)cc3o2)C=C1	-91*	-93	10	10	25*	-16	+
Cc1ccc(OCC(=O)Nc2ccc3c(c2)C(=O)N(CCC(=O)O)C3=O)cc1	1	-1	-3	-7	.	.	.
O=C(O)CC1CCC1CC(=O)O (configuration not stated)	.	.	.	-6	.	.	.
O=C(OCc1cc(=O)n2ccsc2n1)c1ccc(OC(F)F)cc1	.	.	.	-2	.	.	.

Screening results (PubChem BioAssay)
